Data on 42 compounds can be found in ChEMBL document CHEMBL1142992, “Discovery of diaryl imidazolidin-2-one derivatives, a novel class of muscarinic M3 selective antagonists (Part 1)” (J Med Chem, 2007).

Data set [1] can be described thus: Permeability across human Caco-2 cell membrane. In kind it is ADME, cell-based. A digest of the protocol:
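Caco-2 monolayers grown 21 days on polycarbonate inserts. Integrity checked by TEER (1000 Ω) and sodium fluorescein leakage. Compound at 50 µM in 1% DMSO applied apically, 2 h at 37 °C. Apical and basolateral samples measured by LC-MS/MS. Papp = CbVb/(C0·A·t).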

Data set [2] is described as follows: Intrinsic clearance in rat liver microsomes. In kind it is ADME, Microsome. A digest of the protocol: (§1)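 Human or rat liver microsomes at 0.5 mg/mL final, preincubated with 0.5 µM test compound in phosphate buffer pH 7.4 for 10 min at 37 °C. Clearance reported as mL/min/g liver.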
Data set [3] in a line: Intrinsic clearance in human liver microsomes. In kind it is ADME, Microsome. A digest of the protocol: as §1
Data set [4] deals with Muscarinic acetylcholine receptor M3 (Rattus norvegicus) (UniProt P08483). The conditions noted are these: filed as antagonist.
The target in data set [5] is T1, Muscarinic acetylcholine receptor M2 (Homo sapiens, UniProt P08172).
T1 sequence (P08172 whole entry): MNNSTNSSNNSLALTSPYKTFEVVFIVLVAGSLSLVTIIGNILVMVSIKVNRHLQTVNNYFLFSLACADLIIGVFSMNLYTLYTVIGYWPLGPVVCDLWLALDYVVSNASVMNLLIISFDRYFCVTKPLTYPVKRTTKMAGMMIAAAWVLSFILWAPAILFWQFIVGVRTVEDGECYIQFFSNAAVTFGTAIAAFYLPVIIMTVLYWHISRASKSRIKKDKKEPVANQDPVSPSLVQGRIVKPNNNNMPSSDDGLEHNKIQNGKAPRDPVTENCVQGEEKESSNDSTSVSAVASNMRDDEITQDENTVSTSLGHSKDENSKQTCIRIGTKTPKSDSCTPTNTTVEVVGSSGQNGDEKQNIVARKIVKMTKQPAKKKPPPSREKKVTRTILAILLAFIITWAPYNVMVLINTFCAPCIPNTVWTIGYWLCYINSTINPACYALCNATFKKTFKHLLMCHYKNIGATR
In words: Displacement of [3H]N-methyl-scopolamine from human muscarinic M2 receptor expressed in CHO K1 cells. In kind it is cell-based. A digest of the protocol:
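Membranes from CHO-K1 cells expressing human M2 receptor, homogenized and stored at -80 °C, resuspended in 50 mM Tris-HCl pH 7.4, 2.5 mM MgCl2, 1 mM EDTA. [3H]-N-methyl scopolamine 0.1-0.3 nM; nonspecific binding with cold N-methyl scopolamine. 10-point curves in duplicate, 60 min at room temperature, filtration through GF/B, scintillation counting.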

Data set [6] has as its target T2, Muscarinic acetylcholine receptor M2 (Homo sapiens) (UniProt P08172).
T2 sequence (whole entry): T1 sequence (P08172 whole entry)
Nature of the data set: Displacement of [3H]N-methyl-scopolamine from human muscarinic M2 receptor expressed in CHO K1 cells at 10 uM. It counts as cell-based.

Data set [7] has as its target Muscarinic acetylcholine receptor M3 (Homo sapiens) (UniProt P20309). Nature of the data set: Displacement of [3H]N-methyl-scopolamine from human muscarinic M3 receptor expressed in CHO K1 cells at 10 uM. It counts as cell-based.
The next data set concerns the target Cytochrome P450 2C19 (Homo sapiens, UniProt P33261). Nature of the data set: Inhibition of human CYP2C19 expressed in insect cells. In kind it is ADME. A digest of the protocol: (§2)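 Insect-cell microsomes expressing human CYP1A2, 2C9, 2C19, 2D6 or 3A4, each with an isoform-specific fluorogenic substrate in 0.35 M potassium phosphate pH 7.4. […] Inhibitor serially diluted; plates prewarmed 10 min at 37 °C. Reaction stopped with acetonitrile/Tris, read by fluorescence. IC50 from nonlinear regression. Positive controls: furafylline, sulfaphenazole, tranylcypromine, quinidine, ketoconazole.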

For a further data set, the target named is Cytochrome P450 2C9 (Homo sapiens, UniProt P11712). Nature of the data set: Inhibition of human CYP2C9 expressed in insect cells. It counts as ADME. A digest of the protocol: as §2
The target in a further data set is T3, Cytochrome P450 1A2 (Homo sapiens, UniProt P05177).
T3 sequence (P05177 whole entry): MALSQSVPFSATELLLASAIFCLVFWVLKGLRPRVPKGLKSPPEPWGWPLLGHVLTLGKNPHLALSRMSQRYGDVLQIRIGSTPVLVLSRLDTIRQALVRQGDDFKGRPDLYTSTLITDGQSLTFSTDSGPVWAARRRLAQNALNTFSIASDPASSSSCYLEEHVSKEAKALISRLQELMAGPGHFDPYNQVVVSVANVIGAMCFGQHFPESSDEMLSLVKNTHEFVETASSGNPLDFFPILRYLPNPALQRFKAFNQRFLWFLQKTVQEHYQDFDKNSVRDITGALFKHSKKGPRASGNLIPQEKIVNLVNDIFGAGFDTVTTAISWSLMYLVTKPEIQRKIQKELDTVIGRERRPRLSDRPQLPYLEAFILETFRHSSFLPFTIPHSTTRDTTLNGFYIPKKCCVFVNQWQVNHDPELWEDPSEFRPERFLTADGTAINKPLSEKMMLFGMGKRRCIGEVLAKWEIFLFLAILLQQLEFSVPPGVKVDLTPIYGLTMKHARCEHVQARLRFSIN
In words: Inhibition of human CYP1A2 expressed in insect cells. It counts as ADME. A digest of the protocol:
as §2

For another data set, the target named is Cytochrome P450 2D6 (Homo sapiens, UniProt P10635). In words: Inhibition of human CYP2D6 expressed in insect cells. In kind it is ADME. A digest of the protocol: as §2
The next data set addresses Cytochrome P450 3A4 (Homo sapiens, UniProt P08684). Nature of the data set: Inhibition of human CYP3A4 expressed in insect cells. It counts as ADME. A digest of the protocol: as §2

Chain of Muscarinic acetylcholine receptor M3 (Homo sapiens) (P20309 whole entry, looked up, canonical isoform): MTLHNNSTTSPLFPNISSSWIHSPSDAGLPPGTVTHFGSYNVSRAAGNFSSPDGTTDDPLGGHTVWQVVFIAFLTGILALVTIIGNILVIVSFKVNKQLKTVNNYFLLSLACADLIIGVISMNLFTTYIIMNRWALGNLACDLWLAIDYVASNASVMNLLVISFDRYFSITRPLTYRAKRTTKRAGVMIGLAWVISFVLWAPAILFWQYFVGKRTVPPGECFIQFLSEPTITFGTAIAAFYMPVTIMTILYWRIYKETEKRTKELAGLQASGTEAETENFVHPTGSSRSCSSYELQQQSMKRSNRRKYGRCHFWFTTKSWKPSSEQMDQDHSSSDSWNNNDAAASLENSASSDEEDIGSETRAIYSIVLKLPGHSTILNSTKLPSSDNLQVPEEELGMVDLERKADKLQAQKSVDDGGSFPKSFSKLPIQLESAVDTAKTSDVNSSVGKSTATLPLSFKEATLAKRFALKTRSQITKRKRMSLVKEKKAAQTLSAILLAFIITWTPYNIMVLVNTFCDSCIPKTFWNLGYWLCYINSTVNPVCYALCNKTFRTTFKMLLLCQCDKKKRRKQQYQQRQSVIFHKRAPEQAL
Chain of Cytochrome P450 3A4 (P08684 whole entry): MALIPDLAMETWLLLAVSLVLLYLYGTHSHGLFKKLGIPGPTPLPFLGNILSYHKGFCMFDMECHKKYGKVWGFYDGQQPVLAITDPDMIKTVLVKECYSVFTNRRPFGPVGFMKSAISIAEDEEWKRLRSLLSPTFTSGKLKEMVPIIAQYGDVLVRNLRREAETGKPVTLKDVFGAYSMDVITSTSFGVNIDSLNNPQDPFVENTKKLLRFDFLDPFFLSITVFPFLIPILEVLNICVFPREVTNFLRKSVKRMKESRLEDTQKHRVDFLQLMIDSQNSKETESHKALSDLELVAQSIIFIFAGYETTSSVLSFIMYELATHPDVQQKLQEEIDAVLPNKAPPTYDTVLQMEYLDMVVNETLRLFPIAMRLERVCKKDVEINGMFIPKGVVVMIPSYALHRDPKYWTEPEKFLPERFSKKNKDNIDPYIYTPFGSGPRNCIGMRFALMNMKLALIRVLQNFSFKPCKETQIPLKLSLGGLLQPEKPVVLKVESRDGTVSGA
Chain of Cytochrome P450 2C19 (P33261 whole entry, canonical isoform): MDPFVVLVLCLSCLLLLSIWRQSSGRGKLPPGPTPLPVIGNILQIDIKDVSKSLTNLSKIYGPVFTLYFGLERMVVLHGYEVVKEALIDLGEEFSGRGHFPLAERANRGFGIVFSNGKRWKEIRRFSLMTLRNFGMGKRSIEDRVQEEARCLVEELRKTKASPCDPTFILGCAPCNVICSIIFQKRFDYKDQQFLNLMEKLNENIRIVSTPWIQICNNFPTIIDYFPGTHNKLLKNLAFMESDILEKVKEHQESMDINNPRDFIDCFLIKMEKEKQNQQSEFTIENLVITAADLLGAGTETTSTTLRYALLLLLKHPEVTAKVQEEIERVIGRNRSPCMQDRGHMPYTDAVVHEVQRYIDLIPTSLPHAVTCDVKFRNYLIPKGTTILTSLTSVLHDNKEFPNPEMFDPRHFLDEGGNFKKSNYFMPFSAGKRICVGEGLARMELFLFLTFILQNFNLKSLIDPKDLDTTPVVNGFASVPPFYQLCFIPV
Chain of Cytochrome P450 2C9 (P11712 whole entry): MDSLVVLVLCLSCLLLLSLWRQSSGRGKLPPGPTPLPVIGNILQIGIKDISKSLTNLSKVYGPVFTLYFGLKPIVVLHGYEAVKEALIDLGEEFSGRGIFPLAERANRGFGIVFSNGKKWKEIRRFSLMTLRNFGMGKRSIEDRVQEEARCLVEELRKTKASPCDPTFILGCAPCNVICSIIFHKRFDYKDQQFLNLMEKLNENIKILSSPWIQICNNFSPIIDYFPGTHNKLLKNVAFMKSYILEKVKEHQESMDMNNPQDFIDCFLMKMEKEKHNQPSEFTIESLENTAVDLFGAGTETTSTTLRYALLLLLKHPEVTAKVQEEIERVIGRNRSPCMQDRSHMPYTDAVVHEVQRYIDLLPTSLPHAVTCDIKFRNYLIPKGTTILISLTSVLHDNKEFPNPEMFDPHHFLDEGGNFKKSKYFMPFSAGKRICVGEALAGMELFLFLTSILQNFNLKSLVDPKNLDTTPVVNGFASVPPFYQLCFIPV
Chain of Cytochrome P450 2D6 (P10635 whole entry): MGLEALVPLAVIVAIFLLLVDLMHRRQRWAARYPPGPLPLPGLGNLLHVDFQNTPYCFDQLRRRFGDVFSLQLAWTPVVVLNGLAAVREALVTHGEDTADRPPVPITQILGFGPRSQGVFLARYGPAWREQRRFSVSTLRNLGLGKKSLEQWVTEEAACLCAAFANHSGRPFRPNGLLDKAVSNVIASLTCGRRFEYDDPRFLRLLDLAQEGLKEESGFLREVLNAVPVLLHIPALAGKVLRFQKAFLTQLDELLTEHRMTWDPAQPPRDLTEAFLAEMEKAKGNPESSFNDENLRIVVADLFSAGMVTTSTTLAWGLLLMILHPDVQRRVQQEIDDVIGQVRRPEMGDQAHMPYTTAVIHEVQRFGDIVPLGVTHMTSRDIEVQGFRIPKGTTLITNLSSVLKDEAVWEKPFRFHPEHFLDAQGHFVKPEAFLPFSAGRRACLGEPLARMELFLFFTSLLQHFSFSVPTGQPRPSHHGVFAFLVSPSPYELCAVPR
Chain of Muscarinic acetylcholine receptor M3 (Rattus norvegicus) (P08483 whole entry, looked up): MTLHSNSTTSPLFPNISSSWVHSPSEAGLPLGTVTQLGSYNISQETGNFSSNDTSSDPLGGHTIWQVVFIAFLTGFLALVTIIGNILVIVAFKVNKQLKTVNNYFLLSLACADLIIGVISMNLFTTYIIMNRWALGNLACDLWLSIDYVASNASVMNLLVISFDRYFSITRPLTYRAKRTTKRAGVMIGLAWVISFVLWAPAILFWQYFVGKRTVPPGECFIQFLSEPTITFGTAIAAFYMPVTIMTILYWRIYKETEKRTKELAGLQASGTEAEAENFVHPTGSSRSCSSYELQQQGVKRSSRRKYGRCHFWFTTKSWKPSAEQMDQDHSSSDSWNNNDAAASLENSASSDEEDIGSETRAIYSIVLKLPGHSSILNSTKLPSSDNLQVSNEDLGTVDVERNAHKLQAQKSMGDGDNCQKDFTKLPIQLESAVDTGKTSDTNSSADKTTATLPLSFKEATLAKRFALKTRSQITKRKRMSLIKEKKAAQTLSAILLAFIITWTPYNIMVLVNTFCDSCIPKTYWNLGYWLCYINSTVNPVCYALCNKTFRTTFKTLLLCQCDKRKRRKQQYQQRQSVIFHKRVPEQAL

`O=C1NC(c2ccccc2)(c2ccccc2)CN1C1CCN(Cc2ccccc2)CC1` came in with a Papp in data set [1] of more than 5 ×10⁻⁶ cm/s. For the same compound, the CLint scaled in [2] was 4.7 mL/min/g; in data set [3], 1.1 mL/min/g. On to `Cc1ccc(O)c([C@H](CCN(C(C)C)C(C)C)c2ccccc2)c1`, for which the negative-log Kb (pKb) in data set [4] was 8.86. `COc1ccc(CN2CCC(N3CC(c4ccccc4)(c4ccccc4)NC3=O)CC2)cc1`: the Ki in data set [5] was 0.49 µM (antagonist). Still for that read-out and setting: for `O=C1NC(c2ccccc2)(c2ccccc2)CN1C1CC2CCC(C1)N2Cc1ccccc1` (configuration not stated) the value was 0.065 µM (antagonist); for `CN1C(=O)N(C2CCN(Cc3ccccc3)CC2)CC1(c1ccccc1)c1ccccc1`, 0.52 µM (antagonist). The compound `O=C1NC(c2ccccc2)(c2ccccc2)CN1C1CCN(CC2CCCCC2)CC1` displayed an inhibition in data set [6] of less than 50%. Take `O=C1NC(c2ccccc2)(c2ccccc2)CN1C1CCN(Cc2ccc(Cl)cc2)CC1`: in [5], the Ki is 0.296 µM (antagonist).

Consider `C#CCN1CCC(N2CC(c3ccccc3)(c3ccccc3)NC2=O)CC1`, for which the inhibition in data set [7] was less than 50%. As to `O=C1NC(c2ccccc2)(c2ccccc2)CN1C1CCN(Cc2cc(Cl)cc(Cl)c2)CC1`, the inhibition in [7] is less than 50%. In turn, `O=C1NC(c2ccccc2)(c2ccccc2)CN1C1CCN(Cc2cccc(OC(F)(F)F)c2)CC1` had an inhibition in data set [6] of less than 50%. `O=C1NC(c2ccccc2)(c2ccccc2)CN1C1CCCN(Cc2ccccc2)C1` (configuration not stated) registered an inhibition in data set [6] of less than 50%. With `O=C1NC(c2ccccc2)(C2CCCCC2)CN1C1CCN(Cc2cccc(Cl)c2)CC1` (configuration not stated), in [5], the Ki was 0.515 µM (antagonist).

For the compound `O=C1NC(c2ccccc2)(c2ccccc2)CN1C1CCN(Cc2cccc(F)c2)CC1`, in [5], the inhibition constant (Ki) was 0.302 µM (antagonist). Take `O=C1NC(c2ccccc2)(c2ccccc2)CN1C1CCN(Cc2cccc(C(F)(F)F)c2)CC1`: the inhibition in [6] was less than 50%. In [6], `O=C1NC(c2ccccc2)(c2ccccc2)C(=O)N1C1CCN(Cc2ccccc2)CC1` gave an inhibition of less than 50%.

As to `O=C1NC(c2ccccc2)(c2ccccc2)CN1C1CCN(Cc2c[nH]cn2)CC1`, the inhibition in [6] is less than 50%.

In turn, `O=C(c1cccc(Cl)c1)N1CCC(N2CC(c3ccccc3)(c3ccccc3)NC2=O)CC1` gave an inhibition in [7] of less than 50%. For the compound `O=C1NC(c2ccc(F)cc2)(c2ccc(F)cc2)CN1C1CCN(Cc2cccc(F)c2)CC1`, the half-maximal inhibitory concentration (IC50) at Cytochrome P450 2C19 was 17.4 µM; on Cytochrome P450 2C9, 7.3 µM; at Cytochrome P450 1A2 it was more than 100 µM; at Cytochrome P450 2D6, 12 µM; against Cytochrome P450 3A4, more than 100 µM. Moreover, in data set [1], the apparent permeability coefficient (Papp) was more than 5 ×10⁻⁶ cm/s. Also, the values for the CLint scaled in data set [2] and in data set [3] were 1.4 mL/min/g and 0.78 mL/min/g, respectively.

In the case of `O=C1N(C2CCN(Cc3ccccc3)CC2)CC(c2ccccc2)N1Cc1ccccc1` (configuration not stated), the Ki in data set [5] was 0.629 µM (antagonist). The same measure, in the same setting: for `Cc1cccc(CN2CCC(N3CC(c4ccccc4)(C4CCCCC4)NC3=O)CC2)c1` (configuration not stated) the value was 0.166 µM (antagonist). As to `COc1ccc(C2(c3ccc(OC)cc3)CN(C3CCN(Cc4ccccc4)CC3)C(=O)N2)cc1`, the inhibition in data set [6] is less than 50%. In [6], `O=C1NC(c2ccccc2)(c2ccccc2)CN1C1CCN(c2ccccc2)CC1` yielded an inhibition of less than 50%. As to `O=C1NC(Cc2ccccc2)(Cc2ccccc2)CN1C1CCN(Cc2ccccc2)CC1`, the Ki in data set [5] is on record as 2.95 µM (antagonist). On to `COc1cccc(CN2CCC(N3CC(c4ccccc4)(c4ccccc4)NC3=O)CC2)c1`, for which the Ki in [5] was 0.695 µM (antagonist). Still for that read-out and setting: for `O=C1NC(c2ccccc2)(c2ccccc2)CN1C1CCN(CCc2ccccc2)CC1` the value was 0.411 µM (antagonist). As for `COc1ccccc1CN1CCC(N2CC(c3ccccc3)(c3ccccc3)NC2=O)CC1`, the inhibition in data set [6] was less than 50%. With `O=C1NC(c2ccccc2)(c2ccccc2)CN1[C@H]1CCN(Cc2ccccc2)C1`, in data set [5], the Ki is on record as 2.27 µM (antagonist). With `O=C1NC(c2ccccc2)(c2ccccc2)CN1C1CCN(CCOc2ccccc2)CC1`, the inhibitory constant (Ki) in [5] was 0.328 µM (antagonist).

As for `O=C1NC(c2ccccc2)(c2ccccc2)CN1C1CCN(Cc2cccnc2)CC1`, in [5], the Ki was 0.302 µM (antagonist). The same measure, in the same setting: for `Nc1cccc(CN2CCC(N3CC(c4ccccc4)(c4ccccc4)NC3=O)CC2)c1` the value was 0.182 µM (antagonist); for `CN1CCC(N2CC(c3ccccc3)(c3ccccc3)NC2=O)CC1`, 2.92 µM (antagonist). The same measure, in the same setting: for `O=C1NC(c2ccccc2)(c2ccccc2)CN1[C@@H]1CCN(Cc2ccccc2)C1` the value was 0.0822 µM (antagonist). On to `O=C1NC(c2ccc(F)cc2)(c2ccc(F)cc2)CN1C1CCN(Cc2cccc(Cl)c2)CC1`, for which the half-inhibitory concentration (IC50) at Cytochrome P450 2C19 is 17.7 µM; at Cytochrome P450 2C9, 4.2 µM; at Cytochrome P450 1A2, more than 100 µM; on Cytochrome P450 2D6, 5.3 µM; against Cytochrome P450 3A4, more than 100 µM. In [1], this compound displayed an apparent permeability (Papp) of less than 1 ×10⁻⁶ cm/s. The intrinsic metabolic clearance (CLint scaled) in data set [2] came to 1.8 mL/min/g; in data set [3] it was 0.87 mL/min/g. For `O=C1NC(c2ccccc2)(c2ccccc2)CN1C1CCN(Cc2cccs2)CC1`, the inhibition constant Ki in data set [5] was 0.927 µM (antagonist). `O=C1NC(c2cccs2)(c2cccs2)CN1C1CCN(Cc2ccccc2)CC1`: the Papp in [1] is more than 5 ×10⁻⁶ cm/s. Further, the intrinsic clearance (CLint scaled) in [2] was found to be 23.7 mL/min/g; in [3], 2.3 mL/min/g. In data set [7], `O=C1NC(C2CCCCC2)(C2CCCCC2)CN1C1CCN(Cc2ccccc2)CC1` showed an inhibition of less than 50%. On to `O=C1NC(c2ccccc2)(c2ccccc2)CN1C1CCN(Cc2cccc(O)c2)CC1`, for which the Ki in [5] was 0.0479 µM (antagonist). `N#Cc1cccc(CN2CCC(N3CC(c4ccccc4)(c4ccccc4)NC3=O)CC2)c1` came in with an inhibition in [6] of less than 50%. The same measure, in the same setting: for `O=C1NC(c2ccccc2)(c2ccccc2)CN1C1CCN(Cc2ccccc2Cl)CC1` the value was less than 50%. With `O=C1OC(c2ccccc2)(c2ccccc2)CN1C1CCN(Cc2ccccc2)CC1`, the Ki in [5] was 0.908 µM (antagonist).

In the case of `O=C1NC(c2ccccc2)(c2ccccc2)CN1C1CCCN(Cc2ccccc2)CC1` (configuration not stated), in data set [5], the inhibitory constant (Ki) is 0.002 µM (antagonist). The compound `O=C1NC(c2cccs2)(c2cccs2)CN1C1CCN(Cc2cccc(F)c2)CC1` gave an apparent permeability (Papp) in data set [1] not above 1 ×10⁻⁶ cm/s. Moreover, the CLint scaled worked out at 13.8 mL/min/g in [2] and 0.95 mL/min/g in data set [3].

As a reminder, the Papp is a coefficient for how fast a substance crosses the barrier. A lower Papp goes with slow passage. By CLint scaled is commonly meant a measure of how fast metabolising enzymes remove a compound, apart from limits set by blood flow. Low values mean greater metabolic stability, high ones faster metabolism. In general, pKb refers to the Kb on a negative log10 scale, so that one unit is a factor of ten. By Ki is commonly meant the dissociation constant of the complex between target and ligand, obtained from inhibition or displacement. A high value points to lower affinity. Usually inhibition stands for the relative decrease from the control value, in per cent. A higher inhibition goes with strong suppression. The term IC50 denotes the concentration that inhibits the measured activity by half. Read a low IC50 as greater potency in that assay.
